# Test results reported in PubChem BioAssay AID493187 (Sanford-Burnham Center for Chemical Genomics, 2011).
# Out of some 340,000 compounds screened, about 190 (0.056%) were called active. Many of the other results were omitted from the sample, so actives are more common in it than they were. Values without a mark were called inactive.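 Rule for the calls: active = activation of 40% or more at 20 µM, a change of -40% or lower; inactive = the rest.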
# Biological target: Hexokinase HKDC1 (Homo sapiens) (UniProt Q2TB90)
# Assay: enhancers of human HKDC1 enzyme activity – biochemical, fluorescence, uHTS, primary screen (AID 493187)
# Settings: recombinant HKDC1, G6PDH/diaphorase resazurin fluorescence; at 20 µM; active compounds read low
# How it was run: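 Material: in-house human HKDC1 enzyme, G6PDH and diaphorase coupling enzymes | Quantity: HKDC1 at 5 µg/mL final | Medium: Tris buffer at pH 8.0 containing MgCl2 | Compound dosing: 20 µM single dose | Schedule: 90 min reaction at room temperature, dark | Measured by: Resorufin fluorescence, 525/613 nm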
# Chain of Hexokinase HKDC1 (Homo sapiens) (Q2TB90 whole entry, looked up): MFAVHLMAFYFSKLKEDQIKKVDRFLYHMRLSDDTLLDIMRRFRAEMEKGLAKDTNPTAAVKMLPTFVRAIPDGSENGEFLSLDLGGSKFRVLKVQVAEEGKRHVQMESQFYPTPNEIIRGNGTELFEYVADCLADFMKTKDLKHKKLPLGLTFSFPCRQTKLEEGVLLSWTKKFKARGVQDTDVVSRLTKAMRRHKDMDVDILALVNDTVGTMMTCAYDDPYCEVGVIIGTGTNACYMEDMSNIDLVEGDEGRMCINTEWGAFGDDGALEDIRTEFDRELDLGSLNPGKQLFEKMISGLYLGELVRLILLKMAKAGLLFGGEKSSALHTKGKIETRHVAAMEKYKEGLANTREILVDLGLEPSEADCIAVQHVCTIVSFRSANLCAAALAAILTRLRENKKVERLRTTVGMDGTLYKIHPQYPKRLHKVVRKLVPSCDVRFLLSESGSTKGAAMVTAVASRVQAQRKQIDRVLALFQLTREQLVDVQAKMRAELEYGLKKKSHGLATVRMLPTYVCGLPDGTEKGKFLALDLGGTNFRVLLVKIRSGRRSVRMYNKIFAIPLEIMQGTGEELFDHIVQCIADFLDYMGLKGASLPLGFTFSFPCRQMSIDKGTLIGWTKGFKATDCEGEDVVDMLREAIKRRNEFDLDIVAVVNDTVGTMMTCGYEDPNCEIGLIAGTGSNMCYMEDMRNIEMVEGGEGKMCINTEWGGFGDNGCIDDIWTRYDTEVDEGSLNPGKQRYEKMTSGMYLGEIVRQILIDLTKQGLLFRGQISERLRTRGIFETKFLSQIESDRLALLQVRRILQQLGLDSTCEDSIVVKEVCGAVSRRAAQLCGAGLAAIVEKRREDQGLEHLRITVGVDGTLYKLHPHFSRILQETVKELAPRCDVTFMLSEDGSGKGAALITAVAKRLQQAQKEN
row,Compound,"activity change, negative = activation"
1,CC(=O)N(C1=C(Cl)C(=O)c2ccccc2C1=O)c1ccc(C(=O)O)cc1,52.2%
2,Cc1ccc2oc(=O)c3cnn(CC(=O)N4CCCCCC4)c3c2c1,-44.7% (active)
3,CCC(=C/c1sc2ccc3ccccc3c2[n+]1C)/C=C1\Sc2ccc3ccccc3c2N1C,45%
4,CCc1ccc2c(c1)C1(NN=C(c3ccccc3)S1)C(=O)N2 (stereo not drawn),-48.1% (active)
5,CCOC(=O)CSc1nc2ccc(C)cc2n2cnnc12,53%
6,COc1ccc2c(c1)c(=Cc1ccc(N(C)C)cc1)c1cc(-c3ccccc3)[n+](C)n12,43.2%
7,COc1ccc(N(CC(=O)N/N=C/c2cccc3c2OCCO3)S(=O)(=O)c2ccc(NC(C)=O)cc2)cc1,38.1%
8,O=S(=O)(Nc1ccc(O)c2ccccc12)c1ccc(OC(F)(F)F)cc1,52%
9,CCn1cc(C(=O)NCc2ccc3c(c2)OCO3)c2cc(OC)c(OC)cc2c1=O,37.8%
10,O=C(c1cccnc1)N(c1cc2sc(=O)oc2c2ccccc12)S(=O)(=O)c1ccccc1,38.2%
11,CCCc1nc2oc3c(OCC)ncnc3c2c2c1COC(C)(C)C2,37.7%
12,C[N+](C)(CCCCCC[N+](C)(C)CCCN1C(=O)c2cccc3cccc(c23)C1=O)CCCN1C(=O)c2cccc3cccc(c23)C1=O,-66.9% (active)
13,Cc1cc(C(=O)CCl)c(C)n1CC1COc2ccccc2O1 (stereo not drawn),38.2%
14,COc1ccc(NC(=O)CSc2ccc(-c3ccco3)nn2)c(OC)c1,47.3%
15,O=c1[nH]c2ccccc2n2c(-c3ccccc3)nnc12,46.7%
16,Cc1ccc(Nc2nc(-c3sc(NC(=O)c4ccccc4)nc3C)cs2)cc1,-77.6% (active)
17,O=C1C(Cl)=C(Oc2ccccc2)C(=O)c2ccccc21,65.2%
18,O=C(CSc1cccc2cccnc12)N/N=C/c1cccnc1,-52.6% (active)
19,Cc1cc(C2=NNC(=Nc3ccc(S(=O)(=O)N4CCOCC4)cc3)SC2)c(C)n1CC1CCCO1 (stereo not drawn),-70% (active)
20,O=C(NC1=CC(=O)c2ccccc2C1=O)c1ccccc1,54.1%
21,O=c1ccc2c(-c3ccccc3S(=O)(=O)O)c3ccc(O)c(O)c3oc-2c1O,38.4%
22,CC(C)(C)Nc1c(N)c(=O)oc2ccccc12,44.6%
23,COc1ccc(C(CCN(Cc2ccc(OC)c(OC)c2)C(=O)CCl)c2ccccc2)cc1 (stereo not drawn),35.4%
24,CC(=O)/C(=N\Nc1ccc(Cl)cc1Cl)Sc1cccc2cccnc12,-40.8% (active)
25,Clc1cccc(N=C2NN=C(c3ccc4c(c3)OCCO4)CS2)c1,-169% (active)
26,Nc1ccc2nc3c(=O)[nH]c(=S)[nH]c3nc2c1,69.9%
27,CCOC(=O)C1=C(c2ccc(OC)cc2)C(=O)c2ccccc2C1=O,81.4%
28,CN1c2ccc(C=O)c3c(C=O)ccc(c23)N(C)C1(C)C,36.4%
